Results as given in ChEMBL document CHEMBL1128459, “Characterization of potent and selective antagonists at postsynaptic 5-HT1A receptors in a series of N4-substituted arylpiperazines” (J Med Chem, 1995).

How the values were obtained:
[1] = Ratio of MED (agonist) to that of MED (antagonist) values.; format: functional
Procedure, shortened: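 The MED for inducing hypothermia alone was divided by the MED for blocking 8-OH-DPAT (0.16 mg/kg sc) hypothermia. Both MEDs came from sc dosing in male Wistar rats and were tested against vehicle by ANOVA with Dunnett's test, P < 0.05.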

D(2) dopamine receptor = D(2) dopamine receptor (Rattus norvegicus, UniProt P61169); experiment: In vitro binding affinity towards dopamine D2 receptor in rat striatum was determined using [3H]-spiperone as radioligand; format: tissue-based
Procedure, shortened: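 Rat striatal membranes (1/300 wt/vol), no preincubation, in 50 mM Tris pH 7.4 with CaCl2, ascorbic acid, 5 mM KCl, 1 mM MgCl2 and 120 mM NaCl. Ligand 0.2 nM [3H]spiperone, with 100 nM ketanserin masking 5-HT2A sites; raclopride defined nonspecific binding. Incubation 30 min at 37 °C, then filtration. pKi derived from regression-based IC50.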

[2] = target: T1, Adrenergic receptor alpha-1 (Rattus norvegicus, UniProt P15823+P23944+P43140); experiment: In vitro binding affinity towards Alpha-1 adrenergic receptor in rat cortex was determined using [3H]prazosin as radioligand
T1 sequence (P15823 whole entry): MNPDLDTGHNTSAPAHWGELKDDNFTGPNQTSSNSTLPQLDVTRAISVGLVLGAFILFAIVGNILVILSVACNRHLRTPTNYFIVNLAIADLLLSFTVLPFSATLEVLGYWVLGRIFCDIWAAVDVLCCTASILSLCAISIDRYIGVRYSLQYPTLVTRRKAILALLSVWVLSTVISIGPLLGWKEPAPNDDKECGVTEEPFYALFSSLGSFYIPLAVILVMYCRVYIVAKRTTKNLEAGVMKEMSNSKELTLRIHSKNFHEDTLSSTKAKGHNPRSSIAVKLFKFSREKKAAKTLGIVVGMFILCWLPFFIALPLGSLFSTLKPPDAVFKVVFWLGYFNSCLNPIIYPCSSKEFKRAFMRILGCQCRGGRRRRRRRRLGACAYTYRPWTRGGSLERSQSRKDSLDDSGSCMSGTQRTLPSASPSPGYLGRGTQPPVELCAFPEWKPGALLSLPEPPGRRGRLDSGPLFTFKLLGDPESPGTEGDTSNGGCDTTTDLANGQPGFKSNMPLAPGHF
T1 sequence (P23944 whole entry): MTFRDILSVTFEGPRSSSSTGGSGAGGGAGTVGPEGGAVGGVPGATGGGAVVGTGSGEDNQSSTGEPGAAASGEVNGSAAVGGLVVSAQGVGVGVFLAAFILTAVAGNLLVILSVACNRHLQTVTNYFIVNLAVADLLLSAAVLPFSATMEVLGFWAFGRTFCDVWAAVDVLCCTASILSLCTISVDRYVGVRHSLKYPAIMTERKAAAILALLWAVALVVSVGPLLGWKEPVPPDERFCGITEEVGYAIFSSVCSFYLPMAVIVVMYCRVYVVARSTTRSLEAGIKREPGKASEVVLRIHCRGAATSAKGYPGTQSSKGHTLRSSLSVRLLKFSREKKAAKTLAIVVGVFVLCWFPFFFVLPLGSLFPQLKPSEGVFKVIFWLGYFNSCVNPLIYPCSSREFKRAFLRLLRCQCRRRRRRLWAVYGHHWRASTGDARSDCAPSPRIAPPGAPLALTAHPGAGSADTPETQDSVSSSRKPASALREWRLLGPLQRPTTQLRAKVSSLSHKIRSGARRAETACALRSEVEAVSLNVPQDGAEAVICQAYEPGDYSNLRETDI
T1 sequence (P43140 whole entry): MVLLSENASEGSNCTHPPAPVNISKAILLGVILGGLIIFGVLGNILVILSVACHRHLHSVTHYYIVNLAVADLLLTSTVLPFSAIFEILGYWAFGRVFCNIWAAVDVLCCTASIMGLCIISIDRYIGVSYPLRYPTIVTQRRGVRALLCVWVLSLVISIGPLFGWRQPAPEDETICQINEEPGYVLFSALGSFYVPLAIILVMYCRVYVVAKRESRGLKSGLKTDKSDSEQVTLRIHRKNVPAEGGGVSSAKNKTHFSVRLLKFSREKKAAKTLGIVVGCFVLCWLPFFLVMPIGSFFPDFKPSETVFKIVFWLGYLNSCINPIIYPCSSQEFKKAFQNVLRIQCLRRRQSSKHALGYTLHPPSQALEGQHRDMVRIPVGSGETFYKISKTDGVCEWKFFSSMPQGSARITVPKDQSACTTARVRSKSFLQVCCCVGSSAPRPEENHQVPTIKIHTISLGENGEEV
Procedure, shortened: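 Rat frontal cortex membranes (1/80 wt/vol), no preincubation, in 50 mM Tris pH 7.6 with 4 mM CaCl2 and 0.1% ascorbic acid. Ligand 0.2 nM [3H]prazosin, with phentolamine for nonspecific binding. Incubation 60 min at 25 °C, then filtration. IC50 obtained by regression and converted to pKi with radioligand Kd from saturation experiments.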

Rattus norvegicus [3] = species: Rattus norvegicus; experiment: Maximum antagonist effect (% effect) expressed relative to 8-hydroxy-DPAT (100%); format: functional
Procedure, shortened: (§1)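 In the rat rectal-temperature model (sc dosing, 8-OH-DPAT 0.16 mg/kg sc for antagonism), the maximal percentage of induced hypothermia (agonist) and of block of 8-OH-DPAT hypothermia (antagonist) was recorded. Each value is given with the dose at which it was reached.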

Rattus norvegicus [4] = experiment: Compound after subcutaneous administration was evaluated for antagonist activity against hypothermia induced by 8-hydroxy -DPAT in rat; format: functional; details: sc, read-out: ID50 (the source's name)
Procedure, shortened: (§2)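 Male Wistar rats (200-220 g) had rectal temperature taken, then received the test drug sc in distilled water (1.0 mL/kg). After 30 min they got 8-OH-DPAT 0.16 mg/kg sc, and temperature was remeasured 30 min later. Change from basal was scored.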

[5] = target: 5-hydroxytryptamine receptor 1B (Rattus norvegicus, UniProt P28564); experiment: Binding affinity at 5-hydroxytryptamine 1B receptor
Procedure, shortened: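 Rat frontal cortex membranes (1/40 wt/vol) were homogenized in 50 mM Tris pH 7.7 with pargyline, 4 mM CaCl2 and 0.1% ascorbic acid, then preincubated for 30 min at 37 °C. Labelled with 2.0 nM [3H]-5-HT, with 100 nM 8-OH-DPAT and 100 nM mesulergine masking 5-HT1A/5-HT2A sites; 5-CT defined nonspecific binding.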

[6] = target: D(2) dopamine receptor (Rattus norvegicus) (UniProt P61169)
Rattus norvegicus [7] = experiment: Minimum effective antagonist dose administered subcutaneously; format: functional; details: sc, read-out: MED; procedure, shortened: as §2
Rattus norvegicus [8] = species: Rattus norvegicus; experiment: Maximum agonist effect (% effect) expressed relative to 8-hydroxy-DPAT (100%); format: functional; procedure, shortened: as §1
Rattus norvegicus [9] = experiment: Minimum effective agonist dose administered subcutaneously; format: functional; details: sc, read-out: MED
Procedure, shortened: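 Male Wistar rats (200-220 g) were given the test drug alone sc in water (1.0 mL/kg), with vehicle reinjected at 30 min. Rectal temperature change from basal was measured 60 min after the first injection. MED for hypothermia was set against vehicle by ANOVA with Dunnett's test, P < 0.05.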

[10] = target: T2, 5-hydroxytryptamine receptor 1A (Rattus norvegicus, UniProt P19327); experiment: Binding affinity at 5-hydroxytryptamine 1A receptor
T2 sequence (P19327 whole entry): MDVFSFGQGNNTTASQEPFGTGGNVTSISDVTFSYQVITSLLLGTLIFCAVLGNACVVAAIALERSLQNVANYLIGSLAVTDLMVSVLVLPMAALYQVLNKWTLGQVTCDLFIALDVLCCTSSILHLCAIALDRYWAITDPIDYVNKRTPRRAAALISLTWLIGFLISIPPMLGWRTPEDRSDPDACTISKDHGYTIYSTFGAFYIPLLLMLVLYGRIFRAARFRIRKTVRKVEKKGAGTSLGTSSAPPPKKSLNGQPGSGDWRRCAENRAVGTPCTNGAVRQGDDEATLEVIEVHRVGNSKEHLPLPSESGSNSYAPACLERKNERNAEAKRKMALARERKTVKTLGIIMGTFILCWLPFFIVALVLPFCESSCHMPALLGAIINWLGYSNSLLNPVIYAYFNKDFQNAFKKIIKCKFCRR
Procedure, shortened: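 Rat hippocampal membranes (1/100 wt/vol) in 50 mM Tris pH 7.7 with 4 mM CaCl2, 0.1% ascorbic acid and pargyline. Membranes were spun at 25000g, preincubated 30 min at 37 °C and respun, then incubated with 0.4 nM [3H]-8-OH-DPAT for 30 min at 25 °C. 5-HT defined nonspecific binding, and samples were filtered on PEI-soaked GF/B. IC50 came from regression; pKi = −log[IC50/(1+[L]/Kd)].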

[11] = target: Serotonin 1a (5-HT1a) receptor/Adrenergic receptor alpha-1 (Rattus norvegicus) (UniProt P15823+P23944+P43140+P19327); experiment: Ki ratio measured as the Ki values of alpha-1 adrenergic receptor to that of 5-hydroxytryptamine 1A receptor; format: protein assay
[12] = target: D(2) dopamine receptor (Rattus norvegicus) (UniProt P61169); experiment: Inhibitory activity against methyl-phenidate-induced gnawing at dopamine D2 receptor in rat
Procedure, shortened: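 Male Wistar rats (200-220 g) received the test drug sc in water (1.0 mL/kg), then methylphenidate 40.0 mg/kg ip 30 min later. Observation began 30 min after that. Gnawing bouts were counted in 10 s per minute (maximum 10) by a blinded observer.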

Sequence of 5-hydroxytryptamine receptor 1B (P28564 whole entry): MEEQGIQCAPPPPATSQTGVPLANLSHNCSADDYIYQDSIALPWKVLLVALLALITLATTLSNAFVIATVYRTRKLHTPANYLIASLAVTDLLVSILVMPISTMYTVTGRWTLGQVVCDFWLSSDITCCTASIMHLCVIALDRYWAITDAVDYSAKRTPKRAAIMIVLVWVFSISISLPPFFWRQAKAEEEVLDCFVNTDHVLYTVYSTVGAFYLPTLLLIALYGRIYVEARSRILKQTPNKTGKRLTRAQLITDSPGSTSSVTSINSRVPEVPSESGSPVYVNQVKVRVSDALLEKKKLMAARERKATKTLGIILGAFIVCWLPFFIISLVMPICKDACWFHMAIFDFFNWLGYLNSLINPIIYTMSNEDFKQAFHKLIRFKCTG
Sequence of D(2) dopamine receptor (Rattus norvegicus) (P61169 whole entry): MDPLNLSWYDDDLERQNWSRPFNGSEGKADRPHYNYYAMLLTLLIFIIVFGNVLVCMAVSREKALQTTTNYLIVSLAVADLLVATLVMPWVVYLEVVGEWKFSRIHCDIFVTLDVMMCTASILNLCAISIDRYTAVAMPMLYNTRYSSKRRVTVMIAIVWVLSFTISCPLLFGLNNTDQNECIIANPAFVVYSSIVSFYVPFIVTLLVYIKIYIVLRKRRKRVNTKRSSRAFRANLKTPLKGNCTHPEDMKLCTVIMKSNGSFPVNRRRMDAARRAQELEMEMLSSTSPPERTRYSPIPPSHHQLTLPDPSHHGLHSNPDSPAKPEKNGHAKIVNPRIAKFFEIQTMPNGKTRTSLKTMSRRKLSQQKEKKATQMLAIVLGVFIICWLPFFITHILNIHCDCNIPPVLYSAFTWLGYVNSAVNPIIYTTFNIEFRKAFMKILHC
Sequence of D(2) dopamine receptor (P61169 whole entry): as above

ID50 [12] | Structure (SMILES) | Ratio [1] | Ki (D(2) dopamine receptor) | Log Ki [2] | Max effect (Rattus norvegicus [3]) | ED50 (Rattus norvegicus [4]) | Ki [5] | ID50 [6] | minimal effective dose (Rattus norvegicus [7]) | Max effect (Rattus norvegicus [8]) | minimal effective dose (Rattus norvegicus [9]) | Ki [10] | Ki ratio [11]
 | Clc1cccc2c1CC2CCN1CCN(c2cccc3c2OCCO3)CC1 (stereo unspecified) | 32 | 60.3 nM | -7.19 | 96% | 1.13 mg/kg | 708 nM | > 40 mg/kg | 1.25 mg/kg | 52% | 40 mg/kg | 2.24 nM | 28.8
> 40 mg/kg | Clc1cccc2c1CC2CN1CCN(c2cccc3c2OCCO3)CC1 (stereo unspecified) | 63.5 |  |  | 100% | 0.8 mg/kg | 550 nM |  | 0.63 mg/kg | 0% | 40 mg/kg | 3.98 nM | 
